Assay outcomes as filed in PubChem.
Calb FLC: affects C. albicans growth with fluconazole; growth inhibition, % (test concentration not listed); AID 1979; C. albicans CaCi-2 (fluconazole-resistant clinical isolate) + fluconazole, Alamar Blue growth, 48 h; 300,000 tested, 0.57% active;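 active = growth inhibition above about 58% in most replicates, limit read from the data, passing the limit was not always enough; inconclusive = exactly half the replicates above a set limit; inactive = most replicates below a set limit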;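 note: all wells also contain fluconazole at 8 µg/ml as a sub-toxic cotreatment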
Efflux pump inh: blocks antifungal efflux pumps in multiplex yeast assay. inhibition, % at 10 µM. S. cerevisiae Candida pump triplex, Nile Red efflux. 330,000 tested, 0.44% active. AID 485275;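 active = plate passing quality check with inhibition over a set limit, or well fluorescence over plate mean plus 4 SD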;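 note: Nile Red retained in pooled yeast measured as flow cytometry median fluorescence; higher means more Nile Red kept so more efflux inhibition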
H9c2 TAG inh: inhibitors of triacylglycerol accumulation; 230,000 tested, 0.66% active; H9c2 cells, Nile Red lipid (TAG) fluorescence; cells loaded with 200 µM oleic acid; inhibition, % at 12.5 µM; AID 651582;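 active = pattern-corrected inhibition of lipid staining of at least 50% with the nuclear-stain viability signal not falling by more than 50%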
MC4R barr agon: agonists of human melanocortin 4 receptor (MC4R) beta-arrestin | U2OS MC4R beta-arrestin complementation, luminescence; percent of melanotan II response, DMSO zero | activation, % at 8.9 µM | P32245 | 360,000 tested, 0.98% active;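 active = activation above a per-plate cutoff, the mean activation of sample wells on that plate plus 3 SD, cut at about 8% in these data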
Target sequence (P32245 whole entry, looked up): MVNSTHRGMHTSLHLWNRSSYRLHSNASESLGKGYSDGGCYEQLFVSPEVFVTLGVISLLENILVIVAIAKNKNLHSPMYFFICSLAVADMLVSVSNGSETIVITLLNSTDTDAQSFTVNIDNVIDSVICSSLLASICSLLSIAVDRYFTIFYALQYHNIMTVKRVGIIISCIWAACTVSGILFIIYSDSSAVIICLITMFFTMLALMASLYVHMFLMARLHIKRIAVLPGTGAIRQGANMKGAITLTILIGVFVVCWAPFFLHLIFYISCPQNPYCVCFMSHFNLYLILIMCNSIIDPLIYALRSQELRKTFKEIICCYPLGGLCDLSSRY
MC4R antagonist: blocks human MC4R cAMP signaling | inhibition, % at 6.5 µM | 360,000 tested, 0.48% active | MC4R-expressing cells, MTII-stimulated cAMP, LANCE TR-FRET | AID 540295;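 active = inhibition above its plate's cutoff, the mean of tested wells on that plate plus 3 SD, cut at about 29% in these data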
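Material – human MC4R-expressing U2OS cells · Repeats – no replicates · Detection – TR-FRET with Eu-cAMP and labeled anti-cAMP, 671 nm · Times – compound 30 min, challenge 1 h, detection 1 h · Compound – single nominal compound dose of 6.5 µM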
GalR3 antagonist: human GalR3 antagonism; inhibition, % at 3 µM; HEK293 GalR3-CNG cAMP membrane potential fluorescence; galR3 body fused to GalR1 C-terminus; O60755; 360,000 tested, 0.44% active;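 active = inhibition above the screen-wide average plus 3 SD, cut at about 13% in these data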;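 note: forskolin and galanin both at EC90 stimulate the cells; cAMP rise reported by CNG channel membrane potential dye signal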
Target sequence (O60755 1-299 limits assumed): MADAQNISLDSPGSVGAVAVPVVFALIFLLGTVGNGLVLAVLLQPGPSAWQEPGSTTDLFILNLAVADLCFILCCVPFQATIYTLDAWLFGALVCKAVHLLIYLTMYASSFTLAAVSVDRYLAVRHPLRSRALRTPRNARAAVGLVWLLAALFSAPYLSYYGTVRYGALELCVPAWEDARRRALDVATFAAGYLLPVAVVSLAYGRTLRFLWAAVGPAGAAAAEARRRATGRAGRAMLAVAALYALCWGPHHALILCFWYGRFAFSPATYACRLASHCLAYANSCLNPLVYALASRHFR
Cmpd fluor yeast: compound fluorescence in yeast efflux pump counter-screen; shares compounds with Efflux pump inh; S. cerevisiae AD/pABC3, flow cytometry; fluorescence ratio to DMSO, % at 10 µM; 1,700 tested, 4% active; AID 588517;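 active = fluorescence ratio to DMSO above its plate's cutoff, the plate mean ratio plus 5 SD, cut at about 210% in these data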;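 note: unstained yeast with no Nile Red so the signal is compound autofluorescence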
CaMdr1 efflux inh: inhibitors of Candida albicans Mdr1 efflux pump; shares compounds with Efflux pump inh; S. cerevisiae AD/CaMDR1, Nile Red efflux, flow cytometry; inhibition, % at 10 µM; 1,700 tested, 1% active; AID 588518; in the data active = inhibition above about 26%;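 note: higher means more Nile Red retained so more efflux inhibition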
Cdr2 pump inh: Candida Cdr2 efflux pump inhibition; shares compounds with Efflux pump inh; S. cerevisiae AD/CaCDR2, Nile Red retention, flow cytometry; Nile Red retention ratio vs DMSO, % at 10 µM; 1,700 tested, 4% active; AID 588520; in the data active = Nile Red retention ratio vs DMSO above about 190%;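 note: higher ratio means more blocking of Cdr2 efflux of the dye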
Cdr1 pump inh: inhibitors of Candida albicans Cdr1 efflux pump; shares compounds with Efflux pump inh; S. cerevisiae AD/CaCDR1, Nile Red efflux, flow cytometry; inhibition, % at 10 µM; 1,700 tested, 1% active; AID 588522;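 active = inhibition above the screen-wide mean plus twice its standard deviation, cut at about 32% in these data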
A number is an active result; 0 = inactive; ? = inconclusive; - = no result shown; + = active, no number. In the library only some 2.9% were active in any assay of this set; here they are far more common.

SMILES	Calb FLC	Efflux pump inh	H9c2 TAG inh	MC4R barr agon	MC4R antagonist	GalR3 antagonist	Cmpd fluor yeast	CaMdr1 efflux inh	Cdr2 pump inh	Cdr1 pump inh
S=C1NC[C@H](Cc2ccccc2)N1CCCCC1CCCCC1	0	0	0	0	0	0	-	-	-	-
Cc1ccc2c(c1)CO[C@@]21O[C@H](CCO)C[C@H](O)[C@H]1O	-	-	0	0	0	0	-	-	-	-
O=C(NNc1ccccc1)c1ccccc1	-	-	0	0	0	0	-	-	-	-
COc1ccccc1-c1sc2cc3c(cc2c1-c1ccc(OCCN2CCOCC2)cc1)OCO3	-	0	0	0	0	-	0	0	0	0
CCOC(=O)c1c(C)oc2ccc(O)c(CN(C)C)c12	0	0	0	0	0	0	-	-	-	-
CCC(C)C(=O)Nc1nnc(CCc2ccccc2)s1 (configuration not stated)	0	1.2	-	0	0	0	0	0	0	0
Cc1cc(C)cc(NC(=O)c2ccc(NC3=NC4CS(=O)(=O)CC4S3)cc2)c1 (configuration not stated)	0	0.9	0	0	0	-	0	0	0	0
O=C(O)CC1c2ccccc2CCN1S(=O)(=O)c1cccs1 (configuration not stated)	0	2.2	0	0	0	0	0	0	0	0
Cc1ocnc1C(=O)Nc1ccc(Cl)cc1	0	9.8	-	0	0	0	0	0	0	0
N#CCCn1cc(C=C(C#N)C#N)c(-c2ccc(Cl)cc2)n1	0	0	-	0	0	0	-	-	-	-
COc1ccc2c(/C=C/c3cc[n+](C)cc3)c[nH]c2c1	0	9.1	-	0	0	0	+	0	256	0
O=C(C1CCCO1)N1CCN(S(=O)(=O)c2ccccc2)CC1 (configuration not stated)	0	5.9	-	0	0	-	0	0	0	0
COc1ccc(-n2c(Cc3cccn3C)nnc2SCC(=O)NCCc2ccccc2)cc1	0	6.7	-	0	0	0	0	0	0	0
O=C(COC(=O)c1c(F)cccc1F)NC(=O)NCc1ccccc1	-	-	0	0	0	0	-	-	-	-
C=C1C[C@@H]2C[C@@H]2CN(S(=O)(=O)c2ccc(C)cc2)[C@@H]1c1ccco1	-	-	-	-	-	0	-	-	-	-
COc1ccc(Cl)cc1Nc1nc(-c2sc(NC(=O)c3ccco3)nc2C)cs1	0	0	0	0	0	0	-	-	-	-
CC(C)Sc1cc(N2CCOCC2)nc(-c2ccc(Cl)cc2)n1	0	0	0	0	0	0	0	0	0	0
Cc1ccccc1NS(=O)(=O)c1cc2c3c(c1)CC(=O)N3CCC2	0	0	-	0	0	0	-	-	-	-
CC1CCN(C(=O)c2ccc(NS(C)(=O)=O)cc2)CC1	0	0.6	-	0	0	0	0	0	0	0
NC(=O)c1cc(-c2ccccc2)nc2ccc(Br)cc12	0	0	0	0	0	0	0	0	0	0
Cc1cc(C(=O)O)n(C(C)(C)C)n1	0	2.0	0	0	0	0	0	0	0	0
Cc1ccnc(Nc2nc(-c3ccc(O)cc3)cs2)c1	0	0	0	0	0	0	-	-	-	-
CCN(Cc1ccccc1)C(c1ccncc1)c1nnnn1C(C)(C)C (configuration not stated)	0	0.4	-	0	0	0	0	0	0	0
O=C(Nc1ccc(-c2nc3ccccc3[nH]2)cc1)C1CCCN(Cc2ccn[nH]2)C1 (configuration not stated)	-	-	0	0	0	0	-	-	-	-
COC(=O)[C@H](Cc1ccccc1)NC(=O)/C=C/[C@H]1O[C@@H](n2ccc(=O)[nH]c2=O)[C@H](O)[C@@H]1O	-	-	-	-	-	0	-	-	-	-
SMILES	Calb FLC	Efflux pump inh	H9c2 TAG inh	MC4R barr agon	MC4R antagonist	GalR3 antagonist	Cmpd fluor yeast	CaMdr1 efflux inh	Cdr2 pump inh	Cdr1 pump inh
CCCSc1nnc(-c2c[nH]c3ccccc23)n1CC	0	0	0	0	0	-	-	-	-	-
Cc1cccc[n+]1CCCCCCCCCC[n+]1ccccc1C	0	0	0	0	0	0	-	-	-	-
Nc1ncnc2c1nc(N1CCCCC1)n2[C@@H]1O[C@H](CO)[C@@H](O)[C@H]1O	-	2.3	0	0	0	0	0	0	0	0
Cc1ccccc1NC(=O)c1cn(-c2ccccc2)nc1-c1ccccc1	0	0	-	0	0	0	-	-	-	-
c1ccc(OC2CCCCC2N2CCOCC2)cc1 (configuration not stated)	-	-	0	0	0	0	-	-	-	-
O=C(Cc1c2ccccc2nc2ccccc12)c1ccccc1	0	15	-	0	0	0	0	0	0	0
Cc1ccc(OCC(=O)Nc2cnn(CCCC(=O)O)c2)c([N+](=O)[O-])c1	0	3.9	0	0	0	0	0	0	0	0
Cc1ccc2nc(C(Cl)(Cl)Cl)nc(N/N=C/c3ccncc3)c2c1	0	0.4	-	0	0	0	0	0	0	0
Cc1ccc(C)c(OCC(=O)Nc2ccncc2)c1	0	0	-	0	0	0	-	-	-	-
O=C(c1ccc2c(c1)OCO2)N1CCC2(CC1)Oc1ccc(Cl)cc1C(=O)C21CC(c2ccccc2)=NO1 (configuration not stated)	0	0	0	0	0	0	0	0	0	0
COc1ccc(NC(=O)CSc2cccc3cccnc23)c(OC)c1	0	0	-	0	0	0	-	-	-	-
Cc1cc(Cl)ccc1NC(=O)CSc1nnc(Cc2cccs2)n1Cc1ccco1	0	0	0	0	0	0	0	0	0	0
Cc1cc(F)ccc1-c1cc(C(=O)NC2CCCCC2)[nH]n1	-	-	0	0	0	0	-	-	-	-
COc1cc2c(cc1OC)-c1cc(N3CCc4ccccc43)nc(=O)n1CC2	0	0	0	0	0	0	-	-	-	-
O=C(COC(=O)Cc1c(Cl)cccc1Cl)NCc1ccccc1	-	-	0	0	0	0	-	-	-	-
COC(=O)Cn1cc(/C=C/c2cc[n+](C)cc2)c2ccccc21	0	0	0	0	0	0	0	0	0	0
COc1cc(/C=C2\SC(=S)N(Nc3ncc(C(F)(F)F)cc3Cl)C2=O)ccc1O	0	0	0	0	0	0	478	0	0	0
CC(C)NC(=O)C(=O)NNC(=O)C12CC3CC(CC(C3)C1)C2	0	2.1	0	0	0	0	0	0	0	0
Cc1cc2nc3s/c(=C/c4ccc(-c5ccccc5C(=O)O)o4)c(=O)n3c2cc1C	0	0.9	-	0	0	0	0	0	0	0
